Results taken from PubChem BioAssay AID720702 (The Scripps Research Institute Molecular Screening Center, 2013).
The campaign covered roughly 370,000 compounds. About 1,200 (0.32%) were called active.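 The calls were made as follows: active = inhibition above the mean of all tested compounds plus 3 SD, set per campaign (cut at about 25% in these data); inactive = the rest.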 Shown is part of a subset that was picked to be rich in actives.

These compounds were tested against Tyrosyl-DNA phosphodiesterase 2 (Homo sapiens) (UniProt O95551) (assay: human TDP2 enzyme inhibitors, primary screen, biochemical, epi absorbance, recombinant enzyme (AID 720702;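 also: 0% = DMSO with enzyme and 100% = buffer with substrate but no TDP2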)). Settings: recombinant TDP2, T5PNP hydrolysis, p-nitrophenol absorbance 415 nm; at 12.8 µM; stronger effect = higher value.
Tyrosyl-DNA phosphodiesterase 2 (Homo sapiens), sequence (O95551 whole entry, looked up): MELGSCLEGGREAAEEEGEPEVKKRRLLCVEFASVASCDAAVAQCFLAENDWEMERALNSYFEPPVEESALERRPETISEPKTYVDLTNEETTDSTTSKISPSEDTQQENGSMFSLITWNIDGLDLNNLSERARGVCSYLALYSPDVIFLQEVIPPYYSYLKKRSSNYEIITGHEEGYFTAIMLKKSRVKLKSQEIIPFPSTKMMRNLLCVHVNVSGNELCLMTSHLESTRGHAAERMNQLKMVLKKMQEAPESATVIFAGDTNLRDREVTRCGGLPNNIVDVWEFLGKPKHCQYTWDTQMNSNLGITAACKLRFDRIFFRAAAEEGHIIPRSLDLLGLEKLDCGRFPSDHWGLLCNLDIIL
Procedure, shortened: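 Test system: Human TDP2 enzyme | Reagent: 5 mM T5PNP | Compound dosing: 12.8 µM single point, 1% DMSO | Incubation: Enzyme reaction with compound for 2 h at 37 °C | Technique: p-Nitrophenol epi absorbance | Read-out: % inhibition relative to enzyme-containing and enzyme-free wells | Benchmarks: High control without enzyme, low control DMSO plus TDP2 | Replicates: Singlicate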

Compound | inhibition
Cc1[nH][nH]c(=O)c1C(c1ccc(-c2ccc(Cl)cc2)o1)c1c(C)[nH][nH]c1=O | 30% (active)
CCc1ccc(NC2Nc3cc(C)nn3S2)cc1 (centres undefined) | -7.9% (inactive)
O=C(O)CCN(Cc1ccccc1)S(=O)(=O)c1c(Cl)cccc1Cl | 15.2% (inactive)
CC(=O)N(C1=C(Cl)C(=O)c2ccccc2C1=O)c1ccc(C(=O)O)cc1 | 42.4% (active)
COc1ccccc1CCNC(=O)C(=O)NCCC1CCCCN1S(=O)(=O)c1cccs1 (centres undefined) | -2.28% (inactive)
Cc1ccc(C)c(CN2CCC(CNC(=O)C3CCCN(c4ncnc5c4nc4n5CCCCC4)C3)CC2)c1 (centres undefined) | -0.02% (inactive)
O=C(NCCCc1ccccc1)[C@H](Cc1ccccc1)NC1(C(=O)NCCc2c[nH]c3ccccc23)CCC1 | 2.05% (inactive)
Clc1ccc(-n2c(COc3ccccc3)nnc2SCc2nc3ccccc3[nH]2)cc1 | -3.9% (inactive)
C[C@@H]1CN([C@@H](C)CO)C(=O)c2cccc(NC(=O)Nc3cccc4ccccc34)c2O[C@H]1CN(C)S(=O)(=O)c1ccccc1F | -6.81% (inactive)
COC(=O)c1ccc(C2C(Oc3ccccc3C)C(=O)N2CCc2ccc(OC)c(OC)c2)cc1 (centres undefined) | -12.5% (inactive)
COc1ccc(S(=O)(=O)/N=C2\C=C(NS(=O)(=O)c3ccccc3)C(=O)c3ccccc32)cc1 | 36.1% (active)
O=S(=O)(Cc1noc(-c2ccc(OC(F)(F)F)cc2)n1)c1ccc(F)cc1 | 1.13% (inactive)
CCOc1ccc(C(C)NC(=O)CN2C(=O)NC3(CCCCC3)C2=O)cc1OCC (centres undefined) | -6.82% (inactive)
COC(=O)[C@]12C[C@H](CC(=O)NCc3cccs3)C(=O)N(CCc3ccc(OC)c(OC)c3)C1=C[C@H](C(C)C)O[C@@H]2C1CC1 | 3.66% (inactive)
O=C(CCl)N(Cc1cccc([N+](=O)[O-])c1)c1cccc(Cl)c1 | -6.43% (inactive)
Cc1ccc(-c2nc(CS(=O)CC(=O)N3CCN(c4ncccn4)CC3)c(C)o2)cc1 (centres undefined) | 0.23% (inactive)
O=Cc1cn(-c2ccccc2)nc1-c1ccccn1 | 31.4% (active)
N#C/C(C(=S)Nc1ccccc1)=C1/NN=C(N2CCOCC2)N1c1ccccc1 | 10.7% (inactive)
Cc1cc(S(=O)(=O)NC2CCCCC2)ccc1OCC(=O)NCc1cccnc1 | -6.47% (inactive)
O=C(NCc1ccc(Cl)cc1)C(=O)NCC1CCCN1S(=O)(=O)c1cccs1 (centres undefined) | 6.77% (inactive)
COCCN1C=C2C(=O)C(C)(OC(=O)C3CCCC3)C(=O)C=C2C=C1c1ccsc1 (centres undefined) | 31.4% (active)
CC1=NN(c2ccc(Cl)c(C(=O)O)c2)C(=O)/C1=C/c1ccc(-c2ccccc2[N+](=O)[O-])o1 | 36.1% (active)
C[C@H]1[C@H](NC(=O)c2cccc(N(C)C)c2)CC[C@@]23CCCN2C(=O)CCC[C@@H]13 | -4.75% (inactive)
COc1cccc(NC(=O)[C@H](Cc2c[nH]c3ccccc23)NC(=O)[C@@H]2Cc3ccccc3CN2)c1 | -6.32% (inactive)
Cc1ccc(C)c(OCCC(=O)OCC(=O)N2CCN(c3ccccc3)CC2)c1 | -10.4% (inactive)
CCc1cc(=O)oc2cc(OCC(=O)N3CCCc4ccccc43)ccc12 | 6.19% (inactive)
O=C(NC1CCC1)c1ccc(C#CC2CC2)cn1 | 4.08% (inactive)

Compound | inhibition
O=C1C(Cl)=C(Oc2ccccc2)C(=O)c2ccccc21 | 3.22% (inactive)
CCOC(=O)N1CCC(NC(=O)Cc2cn(C)c3ccccc23)CC1 | -2.66% (inactive)
O=C(Cn1cnc2ccccc2c1=O)NNC(=O)c1ccccc1F | 4.65% (inactive)
COc1ccccc1C1CC(=O)n2c(nc(-c3ccccc3)c2-c2ccccc2)S1 (centres undefined) | -1.89% (inactive)
COP(=O)(O)CNC(=O)OCc1ccccc1 | -6.21% (inactive)
O=C(NCc1ccccc1Cl)C(=O)NCC1CCCN1S(=O)(=O)c1cccs1 (centres undefined) | 25.5% (active)
Cn1nc(N)c2ncc(C(Cl)(Cl)Cl)nc21 | 33.9% (active)
CCOC(=O)[C@]12CCCCC/C=C\1N(Cc1ccc(OC)cc1)C(=O)[C@H]2CC(=O)NCCCN1CCCC1=O | -4.43% (inactive)
Cc1nn(-c2ccccc2)c2c1C(c1ccc(F)cc1)C(C#N)=C(N)O2 (centres undefined) | 78.5% (active)
Cc1ccccc1NC(=O)C(C)OC(=O)CCC(=O)N(CC(C)C)c1c(N)n(CC(C)C)c(=O)[nH]c1=O (centres undefined) | -3.56% (inactive)
COC1=C(N2CCOCC2)C(=O)c2ccccc2C1=O | 36.8% (active)
Oc1ccc(N=Cc2sc3ccccc3c2Cl)cc1 | 28.4% (active)
CCCCCCCCCCCCCCCC(=O)OC/C=C(C)/C=C/C=C(C)/C=C/C1=C(C)CCCC1(C)C | 2.56% (inactive)
O=c1oc2ccccc2c(CNc2ccccc2)c1[N+](=O)[O-] | 40.8% (active)
CCOC(=O)c1c(C)oc(C)c(C(=O)OCC)c1=O | -25% (inactive)
O=C(Nc1cc(F)cc(F)c1)OC1CCC12CCC(c1ccccc1)CC2 (centres undefined) | 3% (inactive)
O=C(Nc1cccc2c1CCCC2)C1CCN(C(=O)NC2CCCCC2)CC1 | 1.74% (inactive)
O=C(NC1CCCCC1)N1CCc2[nH]c3ccccc3c2C1 | 56.5% (active)
O=C(Cc1ccc(NC(=O)C2CCCN(C(=O)CCc3ccccc3)C2)cc1)Nc1ccc(C(=O)N2CCOCC2)cc1 (centres undefined) | -19.6% (inactive)
CCOC(=O)C1CCN(C(=O)C(C)(C)NC(=O)Nc2ccccc2Cl)CC1 | 1.3% (inactive)
COc1ccc(C(=O)OCCN2CCN(C3CN(Cc4cn(Cc5ccccc5F)nn4)S(=O)(=O)C3)CC2)cc1OC (centres undefined) | 11.2% (inactive)
CC1(OC(=O)C2CCCC2)C(=O)C=C2C=C(c3ccc(C#N)cc3)OC=C2C1=O (centres undefined) | 0.49% (inactive)
CN(C)C(=O)N1CCN(C(=O)[C@@H](Cc2ccccc2)NC(=O)[C@H]2O[C@@H](n3ccc(N)nc3=O)[C@H](O)[C@@H]2O)CC1 | 8.58% (inactive)
O=C1C2C3C=CC(C4CC34)C2C(=O)N1/N=C/c1ccc(-c2ccccc2[N+](=O)[O-])o1 (centres undefined) | 11.7% (inactive)
COC1=C[C@H](C(=O)NCCNC(C)=O)[C@H](C)[C@@H](c2ccccc2)CC1=O | 6.52% (inactive)
C=CCN1C(=O)[C@H](CC(=O)N2CCN(C(=O)OCC)CC2)[C@@]2(C(=O)OCC)CCCC=C12 | 4.51% (inactive)
CCCN(CCC)c1c([N+](=O)[O-])c(=O)oc2ccccc12 | 6.98% (inactive)
